These results are taken from ChEMBL document CHEMBL5338819, “Tuning the Metabolic Stability of Visual Cycle Modulators through Modification of an RPE65 Recognition Motif” (J Med Chem, 2023).

The term IC50 denotes the concentration at which inhibition is half-maximal. As a reminder, the Vmax is the rate approached at saturating substrate. In general, Km refers to the concentration of substrate that gives half-maximal velocity.

The target in data set [1] is Retinoid isomerohydrolase (Bos taurus) (UniProt Q28175). The experiment in a line: Inhibition of RPE65 in bovine microsomes assessed as reduction on 11-cis-retinol production at 0.5 to 50 uM incubated for 1 hr by HPLC analysis. The note with it: Microsome, dose 0.5-50 µM.
Data set [2] deals with Retinoid isomerohydrolase (Bos taurus, UniProt Q28175). The experiment in a line: Inhibition of RPE65 in bovine microsomes assessed as reduction on 11-cis-retinol production incubated for 1 hr by HPLC analysis. More on the design: species or system Microsome.
For data set [3], the target named is T1, Retinoid isomerohydrolase (Mus musculus) (UniProt Q91ZQ5).
T1 sequence (whole entry): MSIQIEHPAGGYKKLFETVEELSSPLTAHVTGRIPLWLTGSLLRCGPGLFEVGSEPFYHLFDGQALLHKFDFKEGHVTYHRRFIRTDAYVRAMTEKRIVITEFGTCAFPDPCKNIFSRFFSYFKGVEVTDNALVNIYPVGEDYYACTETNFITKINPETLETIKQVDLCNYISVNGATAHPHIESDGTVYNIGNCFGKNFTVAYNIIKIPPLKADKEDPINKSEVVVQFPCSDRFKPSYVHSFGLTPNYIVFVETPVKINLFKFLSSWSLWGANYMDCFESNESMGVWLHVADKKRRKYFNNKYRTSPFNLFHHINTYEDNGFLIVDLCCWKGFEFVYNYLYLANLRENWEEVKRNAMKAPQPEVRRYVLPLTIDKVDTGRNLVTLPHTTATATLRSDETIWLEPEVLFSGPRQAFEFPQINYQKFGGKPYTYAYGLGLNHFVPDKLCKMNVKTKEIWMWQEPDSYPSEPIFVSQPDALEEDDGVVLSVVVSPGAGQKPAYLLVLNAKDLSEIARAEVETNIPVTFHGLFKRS
The experiment in a line: In vivo inhibition of RPE65 in BALB/cJ mouse eye by measuring 11-cis-retinal level per eye at 10 mg/kg,ip administrated and measured after 4 hrs of dark adaptation by HPLC analysis. Format: functional, organism-based.

The target in data set [4] is Retinoid isomerohydrolase (Bos taurus) (UniProt Q28175). The experiment in a line: Inhibition of RPE65 in bovine microsomes assessed as fold decrease in 11-cis-retinol production at 0.02 to 10 uM incubated for 1 hr by HPLC analysis. Conditions: Microsome, dose 0.02-10 µM. Put shortly: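 Bovine RPE microsomes in 10 mM BTP pH 7.4 with 1% BSA, 5 mM pyrophosphate and 16.4 µM apo-CRALBP (His-tagged, E. coli-expressed, Ni-purified). Amine in DMF, 0–10 µM final, was preincubated 2 min. All-trans-retinol was added, then 1 h at 37 °C in the dark. Reaction was quenched with methanol and extracted with hexane. 11-cis-retinol was quantified by normal-phase HPLC.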

The target in data set [5] is T1, Retinoid isomerohydrolase (Mus musculus). The experiment in a line: In vivo inhibition of RPE65 in BALB/cJ mouse eye by measuring retinyl ester level per eye at 10 mg/kg,ip administrated and measured after 24 hrs of dark adaptation by HPLC analysis. Format: functional, organism-based.
The target is the same in data set [6]. The experiment in a line: In vivo inhibition of RPE65 in BALB/cJ mouse eye by measuring retinyl ester level per eye at 10 mg/kg,ip administrated by HPLC analysis. Format: functional, organism-based.
Data set [7] has the same target. The experiment in a line: In vivo inhibition of RPE65 in BALB/cJ mouse eye by measuring 11-cis-retinal level per eye at 10 mg/kg,ip administrated by HPLC analysis. Format: functional, organism-based.
Data set [8] has the same target. The experiment in a line: In vivo inhibition of RPE65 in BALB/cJ mouse eye by measuring retinyl ester level per eye at 10 mg/kg,ip administrated and measured after 4 hrs of dark adaptation by HPLC analysis. It counts as functional, organism-based.
The target is the same in data set [9]. The experiment in a line: In vivo inhibition of RPE65 in BALB/cJ mouse eye by measuring 11-cis-retinal level per eye at 10 mg/kg,ip administrated and measured after 24 hrs of dark adaptation by HPLC analysis. Format: functional, organism-based.
Data set [10] in a line: Metabolic stability in mouse liver microsomes assessed as CYP450-mediated metabolism by measuring Vmax measured upto 60 mins in presence of NADPH by Michaelis-Menten based HPLC analysis. It counts as ADME, Microsome. The note with it: 1 h. On the technique in general: Liver microsomes are vesicles of endoplasmic reticulum, rich in cytochrome P450 enzymes.
The nature of data set [11]: Metabolic stability in mouse liver microsomes assessed as CYP450-mediated metabolism by measuring initial velocity at 200 uM measured upto 60 mins in presence of NADPH by HPLC analysis. Format: ADME, Microsome. Conditions: 1 h.
Data set [12] is described as follows: Drug concentration in C57BL/6J mouse eye assessed per eye at 10 mg/kg,ip administrated and measured after 4 hr by HPLC-MS analysis. Conditions: in vivo. Format: ADME, organism-based.
Data set [13] is described as follows: Drug concentration in C57BL/6J mouse serum at 10 mg/kg,ip administrated and measured after 1 hr by HPLC-MS analysis. It counts as ADME, organism-based. Conditions: read-out: Ct.
The nature of data set [14]: Drug concentration in mouse aorta by HPLC analysis. Format: ADME, tissue-based. Conditions: in vitro, read-out: Drug uptake.
A short description of data set [15]: Drug concentration in C57BL/6J mouse eye assessed per eye at 10 mg/kg,ip administrated and measured after 24 hr by HPLC-MS analysis. It counts as ADME, organism-based. Conditions: in vivo.
Data set [16] can be described thus: Drug concentration in C57BL/6J mouse serum assessed as emixustat concentration at 10 mg/kg,ip administrated and measured after 4 hr by HPLC-MS analysis. Format: ADME, organism-based. The note with it: in vivo, read-out: Ct.
The nature of data set [17]: Intrinsic clearance in mouse liver microsomes measured upto 60 mins in presence of NADPH by HPLC analysis. It counts as ADME, Microsome. The note with it: 1 h.
Data set [18] can be described thus: Metabolic stability in mouse liver microsomes assessed as CYP450-mediated metabolism by measuring Km measured upto 60 mins in presence of NADPH by Michaelis-Menten based HPLC analysis. Conditions: 1 h. Format: ADME, Microsome.
Data set [19] can be described thus: Drug metabolism in mouse aorta assessed as VAP-1 mediated oxidative deaminated product formation by measuring ACU-5201 metabolite concentration and measured after 4 hr by HPLC analysis. It counts as ADME, tissue-based.
A short description of data set [20]: Drug concentration in C57BL/6J mouse serum assessed as emixustat concentration at 10 mg/kg,ip administrated and measured after 1 hr by HPLC-MS analysis. Format: ADME, organism-based. Conditions: in vivo, read-out: Ct.
The nature of data set [21]: Drug metabolism in mouse aorta assessed as VAP-1 mediated oxidative deaminated product formation by measuring ACU-5201 metabolite concentration and measured after 1 hr by HPLC analysis. Format: ADME, tissue-based.
Data set [22] in a line: Metabolic stability in mouse liver microsomes assessed as CYP450-mediated metabolism by measuring initial velocity at 15 uM measured upto 60 mins in presence of NADPH by HPLC analysis. Format: ADME, Microsome. Conditions: 1 h.
A short description of data set [23]: Metabolic stability in mouse liver microsomes assessed as CYP450-mediated metabolism by measuring initial velocity at 25 uM measured upto 60 mins in presence of NADPH by HPLC analysis. It counts as ADME, Microsome. Conditions: 1 h.
Data set [24] is described as follows: Drug concentration in C57BL/6J mouse eye assessed as emixustat concentration per eye at 10 mg/kg,ip administrated and measured after 24 hr by HPLC-MS analysis. Format: ADME, organism-based. The note with it: in vivo.
Data set [25] is described as follows: Drug metabolism in mouse aorta assessed as VAP-1 mediated oxidative deaminated product formation by measuring ACU-5201 metabolite concentration by HPLC analysis. It counts as ADME, tissue-based.
A short description of data set [26]: Drug concentration in mouse aorta measured after 1 hr by HPLC analysis. It counts as ADME, tissue-based. The note with it: read-out: Drug uptake.
Data set [27] in a line: Drug concentration in mouse aorta measured after 4 hr by HPLC analysis. It counts as ADME, tissue-based. Conditions: read-out: Drug uptake.
A short description of data set [28]: Metabolic stability in mouse liver microsomes assessed as CYP450-mediated metabolism by measuring initial velocity at 50 uM measured upto 60 mins in presence of NADPH by HPLC analysis. It counts as ADME, Microsome. The note with it: 1 h.
Data set [29] in a line: Metabolic stability in mouse liver microsomes assessed as CYP450-mediated metabolism by measuring initial velocity at 100 uM measured upto 60 mins in presence of NADPH by HPLC analysis. Format: ADME, Microsome. The note with it: 1 h.

Active and inactive are the calls of the source. No cut-off for these calls is given here.

Chain of Retinoid isomerohydrolase (Bos taurus) (Q28175 2-533 limits assumed): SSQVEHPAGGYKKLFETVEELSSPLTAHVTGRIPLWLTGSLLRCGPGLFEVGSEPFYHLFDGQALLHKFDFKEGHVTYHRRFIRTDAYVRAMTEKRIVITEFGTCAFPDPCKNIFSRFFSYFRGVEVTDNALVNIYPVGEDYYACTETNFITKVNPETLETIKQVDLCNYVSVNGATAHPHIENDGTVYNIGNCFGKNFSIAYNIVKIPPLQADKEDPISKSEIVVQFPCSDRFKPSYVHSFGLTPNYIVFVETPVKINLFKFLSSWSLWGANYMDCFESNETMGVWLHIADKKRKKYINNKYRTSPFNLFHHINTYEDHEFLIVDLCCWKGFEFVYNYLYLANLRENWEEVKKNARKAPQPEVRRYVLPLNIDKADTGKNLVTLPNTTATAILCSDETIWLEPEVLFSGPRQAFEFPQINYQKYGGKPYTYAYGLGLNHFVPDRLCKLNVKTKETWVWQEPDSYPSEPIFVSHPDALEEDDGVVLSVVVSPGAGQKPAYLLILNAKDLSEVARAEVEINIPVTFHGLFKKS
Chain of Retinoid isomerohydrolase (Q28175 whole entry): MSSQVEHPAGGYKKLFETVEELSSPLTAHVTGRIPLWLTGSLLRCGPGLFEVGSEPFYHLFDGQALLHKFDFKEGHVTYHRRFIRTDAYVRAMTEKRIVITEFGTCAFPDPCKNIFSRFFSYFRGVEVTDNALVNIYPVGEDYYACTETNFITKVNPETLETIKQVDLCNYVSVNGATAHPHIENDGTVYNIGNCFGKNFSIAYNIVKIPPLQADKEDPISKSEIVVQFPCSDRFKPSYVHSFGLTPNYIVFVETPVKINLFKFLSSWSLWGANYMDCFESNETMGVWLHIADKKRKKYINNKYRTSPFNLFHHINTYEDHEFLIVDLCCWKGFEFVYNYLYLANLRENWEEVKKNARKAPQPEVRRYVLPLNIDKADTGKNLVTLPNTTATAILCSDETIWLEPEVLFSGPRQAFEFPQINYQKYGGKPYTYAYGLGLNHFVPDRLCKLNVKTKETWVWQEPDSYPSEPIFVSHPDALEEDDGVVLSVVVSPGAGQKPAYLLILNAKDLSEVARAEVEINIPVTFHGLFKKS

Turning to `NC(CO)Cc1cccc(OCC2CCCCC2)c1` (configuration not stated), in [1], the inhibition result was “inactive”. In data set [2], the concentration for half-maximal inhibition (IC50) result is “Not Active”.

For the compound `NC(CCO)c1cccc(OCC2CCCCC2)c1` (configuration not stated), the inhibition entry in [1] is “inactive”. In addition, the IC50 result in [2] was “Not Active”.

For `NC(CO)Cc1ccc(OCC2CCCCC2)cc1` (configuration not stated), the inhibition entry in data set [1] was “inactive”. Also, the IC50 entry in data set [2] is “Not Active”.

With `NCCC(O)c1ccc(OCC2CCCCC2)cc1` (configuration not stated), the concentration for half-maximal inhibition (IC50) in data set [2] (read-out: IC50) worked out at 8080 nM.

Take `CC(CCN)c1cccc(OCC2CCCCC2)c1` (configuration not stated): the Activity was found to be 94.4 pmol in data set [3]; 124 pmol in data set [5]; 292 pmol in [6]; 25.6 pmol in [7]; 436 pmol in data set [8]; 370 pmol in data set [9]. Also, the fold change (FC) in data set [4] is 4.

Take `CC(CN)Cc1ccc(F)c(OCC2CCCCC2)c1` (configuration not stated): the Activity was found to be 413 pmol in data set [3]; 123 pmol in data set [5]; 260 pmol in data set [6]; 23.5 pmol in data set [7]; 101 pmol in [8]; 398 pmol in data set [9]. For the same compound, the IC50 result in data set [2] was “Not Active”.

Take `NCCc1cccc(OCC2CCCCC2)c1`: the Activity in data set [3] came to 393 pmol; in [5], 65 pmol; in data set [6], 254 pmol; in data set [7], 16 pmol; in [8], 89.5 pmol; in data set [9] it was 406 pmol.

Take `NCCCc1cccc(OCC2CCCCC2)c1`: the fold change (FC) in [4] was found to be 8.

`CNCCC(O)c1cccc(OCC2CCCCC2)c1` (configuration not stated): the Activity in [3] was 22.5 pmol; in data set [5], 215 pmol; in data set [6], 297 pmol; in [7], 13.8 pmol; in data set [8] it was 396 pmol; in [9], 202 pmol. In addition, the Vmax in data set [10] is on record as 119.5 pmol/min. The V0 in data set [11] amounted to 97.45 pmol/min; in [22], 23.38 pmol/min; in data set [23] it was 54.17 pmol/min; in data set [28], 64.21 pmol/min; in [29], 89.82 pmol/min. In addition, the Ct is on record as 7.609 pmol in data set [12], 0 pmol in [15] and 1.329 pmol in [24]. Moreover, the concentration at 1 h in data set [13] was 0.75 µM; in [26] it was 101 µM. For the same compound, the values for the concentration in data set [14], in data set [16] and in data set [20] were 100 µM, 0.0795 µM and 0.0523 µM, respectively. Also, the CLH in [17] is 30700 µL/min/mg. Besides, the Michaelis-Menten constant (Km) in [18] is 0.039 µM. In addition, the Drug metabolism stood at 3.76 µM in data set [19], 0.48 µM in data set [21] and 0 µM in data set [25]. In addition, the IC50 in [2] (read-out: IC50) stood at 290 nM. Further, the concentration at 4 h in data set [27] amounted to 89.1 µM.

On to `CC(CN)Cc1cccc(OCC2CCCCC2)c1` (configuration not stated), for which the Activity in data set [3] was 323 pmol; in [5], 85.6 pmol; in [6] it was 256 pmol; in data set [7] it was 17.4 pmol; in [8], 112 pmol; in data set [9] it was 254 pmol. Moreover, in [2] (read-out: IC50), the half-maximal inhibitory concentration (IC50) turned out to be 390 nM.
